Our source for the IC50, CI and Ratio IC50 values is ChEMBL document CHEMBL4014350, “Alkoxyurea-Based Histone Deacetylase Inhibitors Increase Cisplatin Potency in Chemoresistant Cancer Cell Lines” (J Med Chem, 2017).

What is called IC50 is the concentration that gives 50% inhibition.

Experiment [1] in a line: Inhibition of HDAC in human Cal27CisR cells using Boc-Lys(epsilon-Ac)-AMC as substrate preincubated for 18 hrs followed by substrate addition measured after 3 hrs by fluorescence assay. Format: cell-based.
The test system of experiment [2] is CAL-27. In words: Potentiation of 0.316 uM cisplatin-induced cytotoxicity against human CAL27 cells assessed as decrease in cell viability by measuring combination index at 600 uM preincubated for 48 hrs followed by cisplatin treatment measured after 72 hrs by MTT assay. The format is functional. Particulars: in the assay text read “at 600 nM” for “at 600 uM”. The essentials:
(§1)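 Cal27 and cisplatin-resistant Cal27CisR cells were preincubated with the HDAC inhibitor for 48 h, then given cisplatin in combination. Viability was read by MTT after 72 h. The combination index was computed by the Chou–Talalay method: CI > 1 is antagonism, CI = 1 is additive, and CI < 0.9 is synergism. Points with fraction affected below 0.20 were flagged.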
(Tetrazolium assays rely on reduction of a dye to a coloured formazan, in cell work by metabolically active cells.)

Experiment [3] has as its system CAL-27. In words: Potentiation of 0.5 uM cisplatin-induced cytotoxicity against human CAL27 cells assessed as decrease in cell viability measuring combination index at 500 uM preincubated for 48 hrs followed by cisplatin treatment measured after 72 hrs by MTT assay. The format is functional. The note with it: in the assay text read “at 500 nM” for “at 500 uM”. In outline:
as §1

The target of experiment [4] is T1, Protein deacetylase HDAC6 (Homo sapiens, UniProt Q9UBN7).
T1 sequence (Q9UBN7 whole entry): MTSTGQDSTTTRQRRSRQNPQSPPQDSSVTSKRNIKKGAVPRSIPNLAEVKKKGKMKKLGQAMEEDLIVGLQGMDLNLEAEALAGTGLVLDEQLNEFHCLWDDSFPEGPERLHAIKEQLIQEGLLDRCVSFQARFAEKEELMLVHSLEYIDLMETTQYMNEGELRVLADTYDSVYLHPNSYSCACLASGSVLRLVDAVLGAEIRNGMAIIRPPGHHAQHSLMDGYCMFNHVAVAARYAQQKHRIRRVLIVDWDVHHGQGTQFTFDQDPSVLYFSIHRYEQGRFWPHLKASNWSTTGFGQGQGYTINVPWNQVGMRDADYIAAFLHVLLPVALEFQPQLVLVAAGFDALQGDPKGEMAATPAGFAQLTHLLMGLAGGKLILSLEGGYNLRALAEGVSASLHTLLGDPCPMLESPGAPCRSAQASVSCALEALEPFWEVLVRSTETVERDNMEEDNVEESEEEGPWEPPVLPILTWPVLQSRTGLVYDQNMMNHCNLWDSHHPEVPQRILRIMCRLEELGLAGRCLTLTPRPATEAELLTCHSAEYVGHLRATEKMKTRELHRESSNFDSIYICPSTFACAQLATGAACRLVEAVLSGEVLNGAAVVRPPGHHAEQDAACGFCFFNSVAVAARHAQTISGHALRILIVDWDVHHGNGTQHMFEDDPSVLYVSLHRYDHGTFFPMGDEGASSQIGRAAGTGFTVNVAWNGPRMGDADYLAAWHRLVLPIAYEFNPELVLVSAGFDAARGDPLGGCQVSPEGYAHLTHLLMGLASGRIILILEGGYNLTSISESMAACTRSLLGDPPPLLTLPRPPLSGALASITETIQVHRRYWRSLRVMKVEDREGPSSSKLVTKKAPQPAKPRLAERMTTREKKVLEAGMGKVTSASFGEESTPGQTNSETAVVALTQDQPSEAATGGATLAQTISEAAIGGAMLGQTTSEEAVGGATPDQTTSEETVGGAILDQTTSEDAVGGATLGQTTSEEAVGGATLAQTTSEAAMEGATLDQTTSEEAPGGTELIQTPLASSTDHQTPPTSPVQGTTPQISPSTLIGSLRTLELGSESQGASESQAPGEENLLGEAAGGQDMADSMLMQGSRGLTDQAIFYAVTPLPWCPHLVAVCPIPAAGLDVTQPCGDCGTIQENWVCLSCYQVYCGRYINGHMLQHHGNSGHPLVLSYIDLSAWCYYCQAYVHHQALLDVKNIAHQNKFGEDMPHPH
Description: Inhibition of full length human recombinant N-terminal GST-tagged HDAC6 expressed in baculovirus infected sf9 cells Z-(Ac)Lys-AMC as substrate measured after 90 mins by fluorescence assay.

Experiment [5] addresses T2, Histone deacetylase 1/6 (Homo sapiens) (UniProt Q13547+Q9UBN7). In words: Inhibition of HDAC1/HDAC6 in human Cal27CisR cells assessed as potentiation of 10 uM cisplatin-induced cytotoxicity by measuring combination index at 600 nM preincubated for 48 hrs followed by cisplatin treatment measured after 72 hrs by MTT assay.
Experiment [6] can be described thus: Inhibition of HDAC in human A2780 cells using Boc-Lys(epsilon-Ac)-AMC as substrate preincubated for 18 hrs followed by substrate addition measured after 3 hrs by fluorescence assay. The format is cell-based.
The test system of the next experiment is A2780. Description: Antiproliferative activity against human A2780 cells measured after 72 hrs by MTT assay. The format is functional, cell-based. The note with it: A2780, 72 h.
The target in a further experiment is Histone deacetylase 1 (Homo sapiens, UniProt Q13547). In words: Inhibition of recombinant full length human C-terminal FLAG/His-tagged HDAC1 expressed in baculovirus infected sf9 cells using Z-(Ac)Lys-AMC as substrate measured after 90 mins by fluorescence assay.
Sequence of Histone deacetylase 1 (Q13547 whole entry): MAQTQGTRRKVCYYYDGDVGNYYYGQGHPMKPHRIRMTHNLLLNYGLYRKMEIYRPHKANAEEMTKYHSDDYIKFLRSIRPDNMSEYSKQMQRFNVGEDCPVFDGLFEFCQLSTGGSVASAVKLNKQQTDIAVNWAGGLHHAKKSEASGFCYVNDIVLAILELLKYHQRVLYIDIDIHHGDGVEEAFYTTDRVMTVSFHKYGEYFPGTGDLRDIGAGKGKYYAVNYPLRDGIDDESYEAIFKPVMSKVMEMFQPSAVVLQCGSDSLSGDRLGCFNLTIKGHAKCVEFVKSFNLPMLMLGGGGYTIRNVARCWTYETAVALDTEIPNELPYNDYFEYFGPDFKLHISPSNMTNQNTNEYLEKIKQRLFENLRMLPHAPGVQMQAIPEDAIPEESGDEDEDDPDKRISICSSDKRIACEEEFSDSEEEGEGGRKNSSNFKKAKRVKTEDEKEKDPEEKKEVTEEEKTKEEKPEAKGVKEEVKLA
The target in the next experiment is T3, Histone deacetylase 8 (Homo sapiens, UniProt Q9BY41).
T3 sequence (Q9BY41 whole entry): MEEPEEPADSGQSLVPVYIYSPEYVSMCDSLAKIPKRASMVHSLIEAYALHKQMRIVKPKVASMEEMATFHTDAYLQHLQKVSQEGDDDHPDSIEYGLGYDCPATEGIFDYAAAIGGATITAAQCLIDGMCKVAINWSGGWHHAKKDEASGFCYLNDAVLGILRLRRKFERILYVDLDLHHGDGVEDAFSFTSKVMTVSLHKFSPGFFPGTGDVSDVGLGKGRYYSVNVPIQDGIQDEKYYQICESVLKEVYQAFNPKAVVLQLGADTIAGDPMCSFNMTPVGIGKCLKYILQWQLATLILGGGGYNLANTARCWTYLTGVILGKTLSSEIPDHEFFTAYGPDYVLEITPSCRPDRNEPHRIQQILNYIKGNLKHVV
In words: Inhibition of human HDAC8 using Z-L-Lys(epsilon-trifluoroacetyl)-AMC as substrate measured after 90 mins by fluorescence assay.

The species named for another experiment is Homo sapiens. Description: Selectivity index, ratio of IC50 for recombinant full length human C-terminal FLAG/His-tagged HDAC1 expressed in baculovirus infected sf9 cells to IC50 for full length human recombinant N-terminal GST-tagged HDAC6 expressed in baculovirus infected sf9 cells. The essentials:
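Ratio of isolated-enzyme IC50 values. HDAC1, HDAC6 and HDAC8 IC50s were each the mean ± SD of three independent experiments.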

Experiment [7] has as its target T2, Histone deacetylase 1/6 (Homo sapiens). In words: Inhibition of HDAC1/HDAC6 in human Cal27CisR cells assessed as potentiation of 1 uM cisplatin-induced cytotoxicity by measuring combination index at 800 uM preincubated for 48 hrs followed by cisplatin treatment measured after 72 hrs by MTT assay. Format: cell-based. In outline:
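Cal27CisR cells preincubated 48 h with the HDAC inhibitor, then exposed to cisplatin for 72 h. Viability read by MTT. Combination index calculated by the Chou–Talalay method: CI > 1 antagonism, CI = 1 additive, CI < 0.9 synergism. Points with fraction affected below 0.20 are flagged. Values are the mean of three experiments.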

T2 sequence (Q13547 whole entry, looked up, one chain of several): as the sequence (Q13547 whole entry) above

As for `COc1cc(NC(=O)NOCCCCCC(=O)NO)c2nc(OC)cc(C)c2c1`, the IC50 in experiment [1] came to 500 nM; in experiment [4], 2.8 nM; in experiment [6], 1700 nM; in the experiment with A2780, 800 nM; at Histone deacetylase 1, 43.2 nM; at Histone deacetylase 8 it was 1540 nM. For the same compound, the CI in the experiment with CAL-27 [2] worked out at 0.71; in the experiment with CAL-27 [3], 0.66; in experiment [5], 0.17; in experiment [7] it was 0.65. The Ratio IC50 in the experiment filed under Homo sapiens was 15.

With `COc1cc(NC(=O)NOCCCCCC(=O)NO)c2nccc(C)c2c1`, the IC50 in experiment [1] worked out at 500 nM; in experiment [4], 24.8 nM; in [6], 900 nM; in the experiment on A2780, 1100 nM; on Histone deacetylase 1, 77.3 nM; against Histone deacetylase 8, 1220 nM. Moreover, the CI in the experiment on CAL-27 [2] came to 0.93; with CAL-27 [3] it was 0.49; in [5], 0.2; in experiment [7] it was 1.09. The Ratio IC50 in the experiment listed under Homo sapiens is below 15.

With `COc1cc(NC(=O)NOCCCCCC(=O)NO)c2ncccc2c1`, the IC50 in experiment [1] was determined as 700 nM; in [4], 6.1 nM; in experiment [6], 1000 nM; with A2780, 1200 nM; at Histone deacetylase 1, 51.9 nM; against Histone deacetylase 8, 1080 nM. The CI in the experiment on CAL-27 [2] was 0.79; in the experiment with CAL-27 [3], 0.87; in experiment [5] it was 0.36; in experiment [7], 0.81. Further, in the experiment listed under Homo sapiens, the Ratio IC50 was below 15.
